Source: publication PMC3743796 (Open journal of clinical diagnostics, 2013)
No end group written: not given here.

Tests used:
[1] = tested on: endothelial and tumor cells; assay: Cell migration/invasion assays, endothelial and tumor cells; type: cell-based, human; details: SCNH2 10 pM, APL-13 10 nM, SM inhibitors 10 μM, n = 3
Outline: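 Chemotaxis plates: agonist peptides and 10 μM small-molecule inhibitors or 100 μg/ml immune IgG in FBS-free medium in the lower wells; 8000-10,000 cells/well (e.g. HUVEC) in FBS-free medium on the upper membrane, uncoated for migration or rat-tail collagen I-coated for invasion. Incubated 5-24 h at 37 °C/5% CO2/100% humidity. Membranes methanol-fixed, stained with 0.5% crystal violet, upper cells removed, underside cells photographed and counted.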

[2] = tested on: p44/42 MAPK signaling pathway in MCF-7 cells
[3] = tested on: p44/42 MAPK in HMEC-1 cells
[4] = tested on: SCNH2 receptor in enriched MB435 cells; assay: FACS binding inhibition assay with bSCNH2/SA488, enriched MB435; design: species or system human; details: enriched MB435, 50 μM peptide, 5 μM bSCNH2 + 10 μg/ml SA488, FACS
[5] = tested on: HUVEC cells; assay: Cell migration assay, HUVEC; type: cell-based, human; details: for peptide response hierarchy in molar potency for mediating cell movement: HUVEC migration
Outline: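 Transwell-type chemotaxis plate with uncoated membrane. Test peptides and VEGF-A, at a range of concentrations, in FBS-free medium in bottom wells; 8000–10,000 HUVEC/well in FBS-free medium on top. Incubated 5–24 h at 37°C/5% CO2/100% humidity. Membranes methanol-fixed 5 min and stained with 0.5% crystal violet; upper cells removed. Bottom adherent cells photographed and counted.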

[6] = tested on: rat aortic rings; assay: Rat aortic ring assay; type: cell-based; details: 6 days, p < 0.05
[7] = tested on: CAM of 10-day-old shell-less embryos; assay: Chorioallantoic membrane in chick embryo; type: in vivo; details: 66 hours
[8] = tested on: P-PI3K/Akt in NMuMG cells; assay: Western blot, phosphorylation of PI3K/Akt in NMuMG; type: cell-based, murine; details: maximum of dose response
[9] = tested on: P-p44/42 MAPK in NMuMG cells; assay: Western blot, phosphorylation of p44/42 MAPK in NMuMG; type: cell-based, murine; details: maximum of dose response
[10] = tested on: PI3K/Akt and p44/42 MAPK signaling pathways; assay: CTX/PTX sensitivity assay; type: cell-based
[11] = tested on: PI3K/Akt in MCF-7 cells; assay: Western blot, peptide-induced PI3K/Akt phosphorylation in MCF-7; type: cell-based, human
[12] = tested on: PI3K/Akt in HMEC-1 cells; assay: Western blot, peptide-induced PI3K/Akt phosphorylation in HMEC-1; type: cell-based, human

N#CC(=C(/N)Sc1ccccc1N)/C(C#N)=C(/N)Sc1ccccc1N [U0126]
suppression of SCNH2 and APL-13 induced cell migration and invasion [1]: effectively suppressed | suppression of APL-13 induced phosphorylation of p44/42 MAPK [2]: 97% | suppression of SCNH2 induced phosphorylation of p44/42 MAPK [2]: 97% | suppression of APL-13 induced phosphorylation of p44/42 MAPK [3]: 95% | suppression of SCNH2 induced phosphorylation of p44/42 MAPK [3]: 98%

adrenomedullin [AM]
block of the binding of bSCNH2 [4]: ineffective

vascular endothelial growth factor A [VEGF-A]
peptide response hierarchy in molar potency for mediating cell movement [5]: SCNH2 > VEGF-A > APL-13

CC(C)(C)Cn1c(N)nc2ccc(-c3[nH]c(C(C)(C)C)nc3-c3ccc(F)cc3)nc21 [LY2228820]
suppression of SCNH2 and APL-13 induced cell migration and invasion [1]: effectively suppressed

Apelin-13 [APL-13]
concentration inducing maximal vessel sprouting [6]: 10 nM | neovascularization at all of the tested concentrations ([7]; angiogenic index, p < 0.005): dramatically induced neovascularization | concentration inducing the maximum neovascularization ([7]; p < 0.005, no statistical difference to VEGF-A at 1 nM): 100 nM | maximum P-PI3K/Akt compared to the control [8]: 8 folds | maximum P-p44/42 MAPK compared to the control [9]: 5 folds | peptide response hierarchy in molar potency for mediating cell movement [5]: SCNH2 > VEGF-A > APL-13 | maximal stimulating concentration ([5]; cell migration, dose-response on HUVEC): 10 nM | block of the binding of bSCNH2 [4]: ineffective | effect of CTX on peptide signaling (kinase activation) ([10]; CTX treatment, Western blot): indifferent | effect of PTX on peptide signaling (kinase activation) ([10]; PTX pretreatment overnight, 100 pM peptide 10 min): sensitive

c1cc(CN2CCCNCCNCCCNCC2)ccc1CN1CCCNCCNCCCNCC1 [AMD3100]
suppression of SCNH2 and APL-13 induced cell migration and invasion [1]: effectively suppressed

arginine vasopressin [AVP]
block of the binding of bSCNH2 [4]: ineffective

oxytocin [OXT]
block of the binding of bSCNH2 [4]: ineffective

luteinizing hormone-releasing hormone [LHRH]
block of the binding of bSCNH2 [4]: ineffective

gastrin-releasing peptide (VPLPAGGGTVLTKMYPRGNHWAVGHLM-NH2; UniProt P07492 24-50, looked up) [GRP]
block of the binding of bSCNH2 [4]: ineffective

O=c1cc(N2CCOCC2)oc2c(-c3ccccc3)cccc12 [LY294002]
block of APL-13 induced phosphorylation of PI3K/Akt [11]: 75% | block of SCNH2 induced phosphorylation of PI3K/Akt [11]: 93% | inhibition of APL-13 induced phosphorylation of PI3K/Akt [12]: 98% | inhibition of SCNH2 induced phosphorylation of PI3K/Akt [12]: 96% | suppression of SCNH2 and APL-13 induced cell migration and invasion [1]: effectively suppressed
